ChEMBL document CHEMBL4689842, “EUbOPEN Chemogenomics Library wave 1” (2021)

Assays:
Type in all cases: toxicity, cell-based
[1] = test system: Fibroblast; assay: Incucyte cell viability with human fibroblast; conditions: 10 µM, compound concentration 10 uM; also: filed as whole numbers so only -1 and 0 and 1 occur
[2] = test system: HEK-293T; assay: Multiplex assay against HEK293T; conditions: human;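 as to Population Tubulin-Different-Phenotype (%): share of the cells with healthy nuclei that show this phenotype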
In short: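 Per cents of healthy-nucleus cells form the tubulin, mitochondrial-mass and membrane-permeability phenotype values. Live cells were stained at seeding with Hoechst33342, BioTracker Green Microtubule Cytoskeleton Dye, MitoTracker Red and Annexin V Alexa Fluor 680. After compound addition they were imaged on a CQ1 microscope at 37°C and 5% CO2, and CellPathfinder machine-learning gating split them into Hoechst high-intensity objects or normal cells, normal cells into healthy, pyknosed or fragmented nuclei, and pyknosed cells into mitotic or apoptotic.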

[3] = test system: HEK-293T; assay: Incucyte cell viability with HEK293T; conditions: human, 10 µM, compound concentration 10 uM; also: filed as whole numbers so only -1 and 0 and 1 occur
[4] = 24 h, replicate number 1, timepoint 24 hours
[5] = 12 h, 1 µM, compound concentration 1 uM, replicate 1
[6] = 12 h, 1 µM, compound concentration 1 uM, replicate 2
[7] = 12 h, 10 µM, compound concentration 10 uM, replicate 1
[8] = 12 h, 10 µM, compound concentration 10 uM, replicate 2
[9] = 24 h, 1 µM, compound concentration 1 uM, replicate 1
[10] = 24 h, 1 µM, compound concentration 1 uM, replicate 2
[11] = 24 h, 10 µM, compound concentration 10 uM, replicate 1
[12] = 24 h, 10 µM, compound concentration 10 uM, replicate 2
[13] = 48 h, 1 µM, compound concentration 1 uM, replicate 1
[14] = 48 h, 1 µM, compound concentration 1 uM, replicate 2
[15] = 48 h, 10 µM, compound concentration 10 uM, replicate 1
[16] = 48 h, 10 µM, compound concentration 10 uM, replicate 2

## Cc1cc2c(cc1N1C(=O)c3cccc4c(CCCO)ccc(c34)C1=O)n(C)c(=O)n2C
[1]; 0 h, replicate number 2, timepoint 0 hours
  Growth Rate: 0
[1]; 6 h, replicate number 1, timepoint 6 hours
  Growth Rate: 0
[1]; 6 h, replicate number 2, timepoint 6 hours
  Growth Rate: 1
[1]; 12 h, replicate number 1, timepoint 12 hours
  Growth Rate: 0
[1]; 12 h, replicate number 2, timepoint 12 hours
  Growth Rate: 1
[1]; 18 h, replicate number 1, timepoint 18 hours
  Growth Rate: 0
[1]; 18 h, replicate number 2, timepoint 18 hours
  Growth Rate: 1
[1]; [4]
  Growth Rate: 0
[1]; 24 h, replicate number 2, timepoint 24 hours
  Growth Rate: 1
[2]; [5]
  Population Apoptotic (%): 38%
  Population Fragmented Nuclei (%): 14%
  Population Healthy Nuclei (%): 44%
  Population Hoechst High Intensity Objects (%): 16%
  Population Membrane Permeable-Phenotype (%): 4%
  Population Mitochondria Different-Phenotype (%): 77%
  Population Mitotic Cells (%): 61%
  Population Normal (%): 83%
  Population Pyknosed Nuclei (%): 41%
  Population Tubulin-Different-Phenotype (%): 47%
  Total Cell Count: 307
[2]; [6]
  Population Apoptotic (%): 12%
  Population Fragmented Nuclei (%): 5%
  Population Healthy Nuclei (%): 50%
  Population Hoechst High Intensity Objects (%): 6%
  Population Membrane Permeable-Phenotype (%): 5%
  Population Mitochondria Different-Phenotype (%): 15%
  Population Mitotic Cells (%): 87%
  Population Normal (%): 93%
  Population Pyknosed Nuclei (%): 44%
  Population Tubulin-Different-Phenotype (%): 22%
  Total Cell Count: 170
[2]; [7]
  Population Apoptotic (%): 53%
  Population Fragmented Nuclei (%): 7%
  Population Healthy Nuclei (%): 43%
  Population Hoechst High Intensity Objects (%): 9%
  Population Membrane Permeable-Phenotype (%): 10%
  Population Mitochondria Different-Phenotype (%): 92%
  Population Mitotic Cells (%): 46%
  Population Normal (%): 90%
  Population Pyknosed Nuclei (%): 48%
  Population Tubulin-Different-Phenotype (%): 94%
  Total Cell Count: 302
[2]; [8]
  Population Apoptotic (%): 38%
  Population Fragmented Nuclei (%): 2%
  Population Healthy Nuclei (%): 45%
  Population Hoechst High Intensity Objects (%): 4%
  Population Membrane Permeable-Phenotype (%): 11%
  Population Mitochondria Different-Phenotype (%): 82%
  Population Mitotic Cells (%): 61%
  Population Normal (%): 95%
  Population Pyknosed Nuclei (%): 51%
  Population Tubulin-Different-Phenotype (%): 96%
  Total Cell Count: 359
[2]; [9]
  Population Apoptotic (%): 50%
  Population Fragmented Nuclei (%): 13%
  Population Healthy Nuclei (%): 44%
  Population Hoechst High Intensity Objects (%): 12%
  Population Membrane Permeable-Phenotype (%): 4%
  Population Mitochondria Different-Phenotype (%): 61%
  Population Mitotic Cells (%): 49%
  Population Normal (%): 87%
  Population Pyknosed Nuclei (%): 41%
  Population Tubulin-Different-Phenotype (%): 44%
  Total Cell Count: 295
[2]; [10]
  Population Apoptotic (%): 13%
  Population Fragmented Nuclei (%): 5%
  Population Healthy Nuclei (%): 75%
  Population Hoechst High Intensity Objects (%): 2%
  Population Membrane Permeable-Phenotype (%): 9%
  Population Mitochondria Different-Phenotype (%): 11%
  Population Mitotic Cells (%): 86%
  Population Normal (%): 97%
  Population Pyknosed Nuclei (%): 18%
  Population Tubulin-Different-Phenotype (%): 22%
  Total Cell Count: 194
[2]; [11]
  Population Apoptotic (%): 63%
  Population Fragmented Nuclei (%): 12%
  Population Healthy Nuclei (%): 54%
  Population Hoechst High Intensity Objects (%): 11%
  Population Membrane Permeable-Phenotype (%): 6%
  Population Mitochondria Different-Phenotype (%): 87%
  Population Mitotic Cells (%): 36%
  Population Normal (%): 88%
  Population Pyknosed Nuclei (%): 32%
  Population Tubulin-Different-Phenotype (%): 91%
  Total Cell Count: 306
[2]; [12]
  Population Apoptotic (%): 47%
  Population Fragmented Nuclei (%): 5%
  Population Healthy Nuclei (%): 63%
  Population Hoechst High Intensity Objects (%): 3%
  Population Membrane Permeable-Phenotype (%): 3%
  Population Mitochondria Different-Phenotype (%): 71%
  Population Mitotic Cells (%): 52%
  Population Normal (%): 96%
  Population Pyknosed Nuclei (%): 30%
  Population Tubulin-Different-Phenotype (%): 90%
  Total Cell Count: 377
[2]; [13]
  Population Apoptotic (%): 47%
  Population Fragmented Nuclei (%): 22%
  Population Healthy Nuclei (%): 28%
  Population Hoechst High Intensity Objects (%): 14%
  Population Membrane Permeable-Phenotype (%): 2%
  Population Mitochondria Different-Phenotype (%): 33%
  Population Mitotic Cells (%): 52%
  Population Normal (%): 85%
  Population Pyknosed Nuclei (%): 49%
  Population Tubulin-Different-Phenotype (%): 29%
  Total Cell Count: 321
[2]; [14]
  Population Apoptotic (%): 33%
  Population Fragmented Nuclei (%): 14%
  Population Healthy Nuclei (%): 79%
  Population Hoechst High Intensity Objects (%): 2%
  Population Membrane Permeable-Phenotype (%): 10%
  Population Mitochondria Different-Phenotype (%): 7%
  Population Mitotic Cells (%): 66%
  Population Normal (%): 97%
  Population Pyknosed Nuclei (%): 5%
  Population Tubulin-Different-Phenotype (%): 22%
  Total Cell Count: 270
[2]; [15]
  Population Apoptotic (%): 75%
  Population Fragmented Nuclei (%): 19%
  Population Healthy Nuclei (%): 64%
  Population Hoechst High Intensity Objects (%): 8%
  Population Membrane Permeable-Phenotype (%): 5%
  Population Mitochondria Different-Phenotype (%): 59%
  Population Mitotic Cells (%): 25%
  Population Normal (%): 91%
  Population Pyknosed Nuclei (%): 16%
  Population Tubulin-Different-Phenotype (%): 71%
  Total Cell Count: 323
[2]; [16]
  Population Apoptotic (%): 57%
  Population Fragmented Nuclei (%): 15%
  Population Healthy Nuclei (%): 75%
  Population Hoechst High Intensity Objects (%): 3%
  Population Membrane Permeable-Phenotype (%): 3%
  Population Mitochondria Different-Phenotype (%): 41%
  Population Mitotic Cells (%): 42%
  Population Normal (%): 96%
  Population Pyknosed Nuclei (%): 9%
  Population Tubulin-Different-Phenotype (%): 79%
  Total Cell Count: 482
[3]; 0 h, replicate number 1, timepoint 0 hours
  Growth Rate: 1
[3]; [4]
  Growth Rate: 1
